Measurements of several laboratories.
Protocols differ between the studies behind these lines.
Target: Tyrosine-protein kinase Mer (MERTK, Homo sapiens, UniProt Q12866)
Sequence (Q12866 21-999, as in one of the studies): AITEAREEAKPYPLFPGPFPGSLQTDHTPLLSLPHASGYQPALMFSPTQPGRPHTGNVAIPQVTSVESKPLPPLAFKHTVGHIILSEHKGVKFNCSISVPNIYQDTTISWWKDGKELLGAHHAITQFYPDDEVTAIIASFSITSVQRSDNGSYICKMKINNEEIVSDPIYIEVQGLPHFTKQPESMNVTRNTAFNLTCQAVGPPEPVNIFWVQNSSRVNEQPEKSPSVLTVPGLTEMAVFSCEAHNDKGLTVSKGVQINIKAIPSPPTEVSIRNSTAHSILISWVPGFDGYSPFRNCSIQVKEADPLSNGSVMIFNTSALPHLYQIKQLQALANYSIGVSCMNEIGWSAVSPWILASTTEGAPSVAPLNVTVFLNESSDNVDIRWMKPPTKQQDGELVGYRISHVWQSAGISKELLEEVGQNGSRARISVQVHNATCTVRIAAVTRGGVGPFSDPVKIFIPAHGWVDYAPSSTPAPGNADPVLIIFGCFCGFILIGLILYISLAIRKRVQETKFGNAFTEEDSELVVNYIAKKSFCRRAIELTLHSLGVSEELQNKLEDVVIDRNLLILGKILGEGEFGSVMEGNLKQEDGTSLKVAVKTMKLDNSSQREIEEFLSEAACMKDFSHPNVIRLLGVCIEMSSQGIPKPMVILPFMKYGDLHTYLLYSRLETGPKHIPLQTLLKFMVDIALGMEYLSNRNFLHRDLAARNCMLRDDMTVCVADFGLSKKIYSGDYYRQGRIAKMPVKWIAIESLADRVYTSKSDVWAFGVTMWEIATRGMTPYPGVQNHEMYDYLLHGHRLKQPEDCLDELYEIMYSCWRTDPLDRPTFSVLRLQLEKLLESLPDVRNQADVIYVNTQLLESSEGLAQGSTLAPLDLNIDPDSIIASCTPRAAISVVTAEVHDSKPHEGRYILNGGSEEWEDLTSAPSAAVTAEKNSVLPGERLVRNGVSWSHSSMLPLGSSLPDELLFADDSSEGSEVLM

SMILES	test	conditions	quantity	result
Cn1cncc1[C@@](O)(COc1ccc(C#N)cc1-c1ccc(OC(F)(F)F)cc1)c1ccc(C#N)cc1	cell-free assay, competition with immobilised ligand	1 µM	remaining binding	69%
COc1ncccc1-c1cnn2ccc(N3CCN(C(=O)OC(C)C)CC3)nc12	binding, competition with immobilised ligand	1 µM	remaining binding	100%
N#CC1(c2ccccn2)CCN(Cc2cc(C(=O)O)c(=O)n3ccccc23)CC1	cell-free assay, competition with immobilised ligand	1 µM	remaining binding	100%
CC(C)(C)c1cc(C=C(C#N)C#N)cc(Br)c1O	enzyme activity, inhibitor	0.5 µM	remaining activity	97.3%
COc1cc(Nc2ncc(F)c(Nc3ccc4c(n3)NC(=O)C(C)(C)O4)n2)cc(OC)c1OC	binding, competition with immobilised ligand	10 µM	inhibition	100%
Cn1cc(-c2cc(F)cc(N3CCn4c(cc5c4CCCC5)C3=O)c2CO)cc(Nc2ccc(N3CCN(C4COC4)CC3)cn2)c1=O	enzyme activity, inhibitor	0.1 µM	inhibition	11%
O=c1[nH]c2ccccc2n1C1CCN(Cc2ccc(-c3[nH]c4cc5ncnc5cc4nc3-c3ccccc3)cc2)CC1	cell-free assay	0.5 µM	remaining signal	96.2%
C#Cc1n[nH]c2c(-c3cn(C(C)c4ccccn4)c(=O)[nH]c3=O)cc(F)cc12 (centres unmarked)	enzyme activity, inhibitor	1 µM	inhibition	99.6%
Nc1ncc(-c2nc(N3CCOCC3)nc(N3CCOCC3)n2)c(C(F)F)n1	binding, competition with immobilised ligand	10 µM	remaining binding	87%
Cn1cc(-c2cccc(N3CCc4c(sc5c4CC(C)(C)C5)C3=O)c2CO)cc(Nc2ccncn2)c1=O	enzyme activity, inhibitor	1 µM	inhibition	1%
Cc1nn(C)cc1-c1nc2c(N3CCN(Cc4ccc(Cl)cc4)CC3)c(Cl)cnc2[nH]1	binding, competition with immobilised ligand	1 µM	remaining binding	100%
